Source: publication PMC4079331 (Journal of Medicinal Chemistry, 2014)
One block for each compound: values may come before it.

Key:
[1] = Phase I metabolism in human microsomes; format: in vitro ADME; conditions: 1 h incubation, 100 μM, NADPH
Method in brief: (§1)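 Mouse or human microsomes (5 mg/mL protein final) in 0.1 M sodium phosphate pH 7.4 with 100 μM test compound (DMSO <1%), preincubated 5 min at 37 °C. Started with 1 mM NADPH and run 60 min at 37 °C. Stopped with MeOH and centrifuged; supernatant analysed by LCMS. Controls: zero time, no NADPH, boiled microsomes, and 7-ethoxycoumarin as CYP substrate.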

[2] = system: CLL; conditions: read-out: EC50 against CLL; p53-independent activity; cited from earlier work
[3] = system: KB nasopharyngeal tumor cells; conditions: in vitro cultured cells; from the literature, reference not given; cited from earlier work
[4] = system: CLL patient cells; assay: In vitro activity against CLL patient cells, summary statements over cell lines; format: cell-based, human; conditions: for in vitro activity against CLL patient cells: result in words
Method in brief: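 Primary CLL cells from consented patients, cultured in RPMI with 10% FBS and test compound at designated concentrations for 48 h (37 °C, 5% CO2). Viability is the DiOC6+/PI− fraction relative to untreated or vehicle control. EC50 and SE come from dose–response curves.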

[5] = Phase I metabolism in mouse microsomes; format: in vitro ADME; conditions: 1 h incubation, 100 μM, NADPH
Method in brief: as §1

[6] = Phase II glucuronidation in human S9 fractions; format: in vitro ADME
[7] = Phase II glucuronidation in mouse S9 fractions; format: in vitro ADME
[8] = Nonspecific protein binding, from recovery out of plasma and serum; format: in vitro ADME; conditions: result in words
Method in brief: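 Test compound at 50 μM final (1% DMSO) in pooled female BALB/c mouse plasma or serum, or in human AB serum, incubated at 37 °C with gentle agitation. Aliquots taken at 0, 0.5, 1, 2, 8, 18 and 24 h were precipitated with CH3CN and centrifuged at 3000g for 10 min; supernatants were quantified by LCMS. Run in triplicate.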

[9] = Stability in mouse plasma; format: in vitro ADME; conditions: female, BALB/c, mouse plasma (pooled)
Method in brief: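 Test compound at 50 μM final (1% DMSO) in pooled plasma from female BALB/c mice or human AB serum. Incubated at 37 °C with gentle agitation. Samples taken at 0, 0.5, 1, 2, 8, 18 and 24 h. Proteins precipitated with CH3CN, vortexed and centrifuged (3000g, 10 min, room temperature); supernatant analysed by LCMS. Run in triplicate.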

[10] = system: CLL2 (CLL patient cell line); assay: In vitro cytotoxicity against primary CLL patient cells CLL2; format: cell-based, human; conditions: for EC50: read-out: antitumor EC50 CLL2, Table 3, SE ±0.01 μM
[11] = system: JVM-2 (ATCC leukemia cell line); assay: In vitro cytotoxicity against JVM-2; format: cell-based; conditions: read-out: antitumor EC50 JVM-2; Table 3; SE ±0.01 μM
[12] = system: CLL1 (CLL patient cell line); assay: In vitro cytotoxicity against primary CLL patient cells CLL1; format: cell-based, human; conditions: read-out: antitumor EC50 CLL1; Table 3; SE ±0.01 μM
[13] = system: HeLa cell line; assay: HeLa cell viability by the MTT method; format: cell-based; conditions: read-out: antitumor EC50 HeLa; Table 3; SE ±0.01 μM

Compound: CN1C(=O)N[C@H]2[C@@H]3NC(=O)c4ccc(Br)n4[C@@H]3C[C@]21O [1a, (−)-Agelastatin A]
- metabolism by cytochrome P450 enzymes, recovery from supernatant (LCMS) [1]: quantitative recovery
- EC50 [2]: 0.06 to 0.1 µM
- IC50, growth of KB nasopharyngeal tumor cells [3]: 0.5–1 μg mL^–1
- EC50 ([4]; read-out: EC50, CLL activity, range over the cell lines tested): 0.11 to 0.31 µM
- metabolism by cytochrome P450 enzymes, recovery from supernatant (LCMS) [5]: quantitative recovery
- formation of glucuronides [6]: No formation of glucoronides was detected
- formation of glucuronides [7]: No formation of glucoronides was detected
- nonspecific protein binding [8]: relatively low

Compound: CN1C(=O)N[C@H]2[C@@H]3NC(=O)c4ccc(Cl)n4[C@@H]3C[C@]21O [1d, 13-Debromo-13-chloro-agelastatin A]
- in vitro activity against CLL patient cells [4]: nanomolar

Compound: CN1C(=O)N[C@H]2[C@@H]3NC(=O)c4cc(Cl)c(Cl)n4[C@@H]3C[C@]21O [1e, 13-Debromo-13,14-dichloro-agelastatin A]
- in vitro activity against CLL patient cells [4]: nanomolar

Compound: CN1C(=O)N[C@H]2[C@@H]3NC(=O)c4ccc(I)n4[C@@H]3C[C@]21O [1g, 13-Debromo-13-iodo-agelastatin A]
- in vitro activity against CLL patient cells [4]: nanomolar

- metabolism by cytochrome P450 enzymes, recovery from supernatant (LCMS) [1]: quantitative recovery
- metabolism by cytochrome P450 enzymes, recovery from supernatant (LCMS) [5]: quantitative recovery
- recovery at 24 h, 50 μM [9]: 65 to 90%
- nonspecific protein binding [8]: relatively low
Compound: CN1C(=O)N[C@H]2[C@@H]3NC(=O)c4ccc(C(F)(F)F)n4[C@@H]3C[C@]21O [1j, 13-Debromo-13-trifluoromethyl-agelastatin A]
- in vitro activity against CLL patient cells [4]: nanomolar

Compound: CN1C(=O)N[C@H]2[C@@H]3NC(=O)c4ccc(C#N)n4[C@@H]3C[C@]21O [1n, 13-Debromo-13-cyano-agelastatin A]
- in vitro activity against CLL patient cells [4]: nanomolar

- metabolism by cytochrome P450 enzymes, recovery from supernatant (LCMS) [1]: near quantitative recovery
- metabolism by cytochrome P450 enzymes, recovery from supernatant (LCMS) [5]: near quantitative recovery
Compound: CN1C(=O)N[C@H]2[C@@H]3NC(=O)c4cccn4[C@@H]3C[C@]21O [1p, 13-Debromo-agelastatin A]
- loss of activity on removal of Br from C-13 ([10]; compared with 1a): 25 fold

- metabolism by cytochrome P450 enzymes, recovery from supernatant (LCMS) [1]: metabolized
- metabolism by cytochrome P450 enzymes, recovery from supernatant (LCMS) [5]: metabolized
Compound: CCOc1ccc2ccc(=O)oc2c1 [7-ethoxycoumarin, reference compound]

Compound: O-(2′-Methoxyethyl)-agelastatin A [4c]
- EC50 [10]: 9.39 µM
- EC50 [11]: 21.1 µM

Compound: O-Methyl-agelastatin A [4b]
- EC50 [12]: 867 µM
- EC50 [10]: 28.8 µM
- EC50 [11]: 429 µM
- EC50 [13]: 91.4 µM
